The source made the active and inactive calls.
Key:
[1] = tested on: Human immunodeficiency virus 1; test: Antiviral activity against wild type HIV1 NL4-3 infected in human TZM-bl cells assessed as reduction in viral replication after 48 hrs by bright Glo-luciferase reporter gene assay based BiCycle assay; assay type: functional, organism-based; settings: Human immunodeficiency virus 1, NL4-3, TZM-bl
Summary of the method: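 BiCycle format: MT-2 cells infected with wild-type NL4-3 in the presence of compound dilutions. Virus produced in this first round was then quantified by infecting TZM-bl cells. IC50 was derived from the dose-response data.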

[2] = Inhibition of synthesized Nucleocapsid protein (11 to 55 residues) assessed as reduction in NC-induced cTAR DNA destabilization pre-treated with cTAR and Nucleocapsid (11-55) for 15 mins followed by compound addition at 10 uM by spectroflurometry relative to control
Summary of the method: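 NC chaperone inhibition assay: fluorescence monitoring of NC-induced destabilization of cTAR DNA labelled with Alexa488 at the 5′ end and Dabcyl quencher at the 3′ end. Compound is tested at 10 μM.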

[3] = Cytotoxicity against human PBMC cells assessed as reduction in cell viability after 7 days by MTS assay; assay type: cell-based; settings: read-out: TD50
Summary of the method: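 Cytotoxicity in peripheral blood mononuclear cells by MTS assay, giving TD50. Only compounds that met the BiCycle IC50 ≤ 5 μM criterion and were positive in the NC inhibition assay were tested.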

[4] = Selectivity index, ratio of TD50 for cytotoxicity aginst human PBMC cells to IC50 for antiviral activity against wild type HIV1 NL4-3 infected in human TZM-bl cells assessed as reduction in viral replication after 48 hrs by bright Glo-luciferase reporter gene assay based BiCycle assay; assay type: toxicity, cell-based; settings: read-out: Selectivity Index
Summary of the method: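 SI calculated as TD50 from the PBMC MTS assay divided by IC50 from the BiCycle antiviral assay (MT-2 infection followed by TZM-bl read-out).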

[5] = tested on: Human immunodeficiency virus 1; test: (§1) Antiviral activity against HIV1 11808 harboring protease L10F/K20T/V32I/L33F/I54V/G73S/I84V/L89V/L90M mutant infected in human TZM-bl cells infected with supernatants from virus-infected human MT2 cells treated with compound for 72 hrs assessed as reduction in viral replication after 48 hrs by bright Glo-luciferase reporter gene assay; assay type: functional, organism-based; settings: Human immunodeficiency virus 1, 11808
Summary of the method: (§2)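 BiCycle assay: MT-2 cells infected with a drug-resistant HIV-1 strain in the presence of compound dilutions. Virus produced in this first round is then measured by infecting TZM-bl cells. The readout is IC50.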

[6] = tested on: Human immunodeficiency virus 1; test: as §1, with “12465” for “11808”, “M46I/I54V/Q58E/T74P/V82L/L90M” for “L10F/K20T/V32I/L33F/I54V/G73S/I84V/L89V/L90M”; assay type: functional, organism-based; settings: Human immunodeficiency virus 1, 12465; summary of the method: as §2
[7] = tested on: Human immunodeficiency virus 1; test: as §1, with “7400” for “11808”, “nucleoside reverse transcriptase M41L/D67N/M184V/L210W/T215Y” for “protease L10F/K20T/V32I/L33F/I54V/G73S/I84V/L89V/L90M”; assay type: functional, organism-based; settings: Human immunodeficiency virus 1, 7400; summary of the method: as §2
[8] = tested on: Human immunodeficiency virus 1; test: as §1, with “7401” for “11808”, “nucleoside reverse transcriptase M41L/E44D/D67N/T69D/M184V/L210W/T215Y” for “protease L10F/K20T/V32I/L33F/I54V/G73S/I84V/L89V/L90M”; assay type: functional, organism-based; settings: Human immunodeficiency virus 1, 7401; summary of the method: as §2
[9] = tested on: Human immunodeficiency virus 1; test: as §1, with “12231” for “11808”, “non-nucleoside reverse transcriptase 103N/179F/181C” for “protease L10F/K20T/V32I/L33F/I54V/G73S/I84V/L89V/L90M”; assay type: functional, organism-based; settings: Human immunodeficiency virus 1, 12231; summary of the method: as §2
[10] = tested on: Human immunodeficiency virus 1; test: as §1, with “12229” for “11808”, “non-nucleoside reverse transcriptase L100I/K103N/H221Y” for “protease L10F/K20T/V32I/L33F/I54V/G73S/I84V/L89V/L90M”; assay type: functional, organism-based; settings: Human immunodeficiency virus 1, 12229; summary of the method: as §2
[11] = tested on: Human immunodeficiency virus 1; test: as §1, with “11845” for “11808”, “integrase 140S/148H double” for “protease L10F/K20T/V32I/L33F/I54V/G73S/I84V/L89V/L90M”; assay type: functional, organism-based; settings: Human immunodeficiency virus 1, 11845; summary of the method: as §2
[12] = tested on: Human immunodeficiency virus 1; test: Selectivity ratio of IC50 for HIV1 11808 harboring protease L10F/K20T/V32I/L33F/I54V/G73S/I84V/L89V/L90M mutant infected in human MT2 cells to IC50 for HIV1 NL4-3 infected in human MT2 cells; assay type: functional
Summary of the method: (§3)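 Fold change is the IC50 against the resistant strain divided by the IC50 against the wild-type NL4–3 reference. Both IC50 values come from the BiCycle assay (MT-2 infection, then TZM-bl readout of progeny virus).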

[13] = tested on: Human immunodeficiency virus 1; test: Selectivity ratio of IC50 for HIV1 12465 harboring protease M46I/I54V/Q58E/T74P/V82L/L90M mutant infected in human MT2 cells to IC50 for HIV1 NL4-3 infected in human MT2 cells; assay type: functional; summary of the method: as §3
[14] = tested on: Human immunodeficiency virus 1; test: Selectivity ratio of IC50 for HIV1 7400 harboring nucleoside reverse transcriptase M41L/D67N/M184V/L210W/T215Y mutant infected in human MT2 cells to IC50 for HIV1 NL4-3 infected in human MT2 cells; assay type: functional; summary of the method: as §3
[15] = tested on: Human immunodeficiency virus 1; test: Selectivity ratio of IC50 for HIV1 7401 harboring nucleoside reverse transcriptase M41L/E44D/D67N/T69D/M184V/L210W/T215Y mutant infected in human MT2 cells to IC50 for HIV1 NL4-3 infected in human MT2 cells; assay type: functional; summary of the method: as §3
[16] = tested on: Human immunodeficiency virus 1; test: Selectivity ratio of IC50 for HIV1 12231 harboring non-nucleoside reverse transcriptase 103N/179F/181C mutant infected in human MT2 cells to IC50 for HIV1 NL4-3 infected in human MT2 cells; assay type: functional; summary of the method: as §3
[17] = tested on: Human immunodeficiency virus 1; test: Selectivity ratio of IC50 for HIV1 12229 harboring non-nucleoside reverse transcriptase L100I/K103N/H221Y mutant infected in human MT2 cells to IC50 for HIV1 NL4-3 infected in human MT2 cells; assay type: functional; summary of the method: as §3
[18] = tested on: Human immunodeficiency virus 1; test: Selectivity ratio of IC50 for HIV1 11845 harboring integrase 140S/148H double mutant mutant infected in human MT2 cells to IC50 for HIV1 NL4-3 infected in human MT2 cells; assay type: functional; summary of the method: as §3
[19] = tested on: Human immunodeficiency virus 1; test: Antiviral activity against wild-type HIV1 NL4-3 infected in human TZM-bl cells treated with compound assessed as reduction in viral replication after 48 hrs by bright Glo-luciferase reporter gene assay based monocycle assay; settings: Human immunodeficiency virus 1, NL4-3
[20] = tested on: Human immunodeficiency virus 1; test: Antiviral activity against wild-type HIV1 NL4-3 infected infected in human MT2 cells assessed as reduction in HIV1 intracellular genomic RNA level at 1 uM and measured after 30 hrs post infection by TaqMan probe based RT-PCR analysis; assay type: functional, organism-based
Summary of the method: (§4)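 MT-2 cells were infected with NL4-3 at MOI 0.1 and incubated with test or reference agents at 20, 5 or 1 μM. Real-time PCR measured integrated HIV-1 DNA and intracellular and extracellular genomic HIV-1 RNA at 30 h post-infection. Levels are expressed as a percentage of the no-drug control culture.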

[21] = tested on: Human immunodeficiency virus 1; test: Antiviral activity against wild-type HIV1 NL4-3 infected infected in human MT2 cells assessed as reduction in HIV1 extracellular genomic RNA level at 1 uM and measured after 30 hrs post infection by TaqMan probe based RT-PCR analysis; assay type: functional, organism-based; summary of the method: as §4
[22] = tested on: Human immunodeficiency virus 1; test: Antiviral activity against wild-type HIV1 NL4-3 infected infected in human MT2 cells assessed as reduction in HIV1 integrated DNA at 1 uM and measured after 30 hrs post infection by Alu-LTR PCR protocol based method; assay type: functional, organism-based; summary of the method: as §4

Nc1ccc(NCCNC(=O)c2ccc(COc3ccccc3-c3csc(N)n3)cc2)nc1.O=C(O)C(F)(F)F.O=C(O)C(F)(F)F.O=C(O)C(F)(F)F
IC50 [1]: 3.8 µM | inhibition [2]: 15% | CC50 at 168 h [3]: 45 µM | selectivity ratio at 48 h [4]: 12 | IC50 [5]: 3 µM | IC50 [6]: 6 µM | IC50 [7]: 1.5 µM | IC50 [8]: 2.7 µM | IC50 [9]: 5 µM | IC50 [10]: 12 µM | IC50 [11]: 2.3 µM | Ratio IC50 [12]: 0.8 | Ratio IC50 [13]: 1.6 | Ratio IC50 [14]: 0.4 | Ratio IC50 [15]: 0.7 | Ratio IC50 [16]: 1.3 | Ratio IC50 [17]: 3.1 | Ratio IC50 [18]: 0.6 | IC50 [19]: > 50 µM

Nc1nc(-c2ccccc2OCc2ccc(C(=O)NCCN3CCOCC3)cc2)cs1
IC50 [1]: > 100 µM | IC50 [19]: > 100 µM

Nc1nc(-c2ccc(OCc3cccc(C(=O)NCCNC(=O)c4ccc(COc5cccc6sc(N)nc56)cc4)c3)cc2)cs1
IC50 [1]: 37 µM | inhibition [2]: 17% | IC50 [19]: > 50 µM

Nc1ccc(NCCNS(=O)(=O)c2ccc(COc3ccccc3-c3csc(N)n3)cc2)nc1
IC50 [1]: > 100 µM | IC50 [19]: > 100 µM

Nc1nc(CC(=O)NCCNC(=O)c2ccc(COc3ccccc3-c3csc(N)n3)cc2)cs1
IC50 [1]: > 100 µM | IC50 [19]: > 100 µM

Nc1nc(-c2ccc(OCc3cccc(C(=O)NCCNC(=O)c4ccc(COc5ccccc5-c5csc(N)n5)cc4)c3)cc2)cs1.O=C(O)C(F)(F)F.O=C(O)C(F)(F)F
IC50 [1]: 1.3 µM | inhibition [2]: 24% | CC50 at 168 h [3]: 30 µM | selectivity ratio at 48 h [4]: 23 | IC50 [5]: 2.1 µM | IC50 [6]: 1.2 µM | IC50 [7]: 0.8 µM | IC50 [8]: 1.2 µM | IC50 [9]: 0.8 µM | IC50 [10]: 2.2 µM | IC50 [11]: 1 µM | Ratio IC50 [12]: 1.3 | Ratio IC50 [13]: 0.9 | Ratio IC50 [14]: 0.6 | Ratio IC50 [15]: 0.9 | Ratio IC50 [16]: 0.6 | Ratio IC50 [17]: 1.7 | Ratio IC50 [18]: 0.8 | IC50 [19]: 5 µM

Cc1cc(/C=C/C#N)cc(C)c1Nc1ccnc(Nc2ccc(C#N)cc2)n1
Activity [20]: Active | Activity [21]: Active

Nc1nc(-c2ccc(OCc3cccc(C(=O)N4CCN(C(=O)c5ccc(COc6ccccc6-c6csc(N)n6)cc5)CC4)c3)cc2)cs1
IC50 [1]: 28 µM | inhibition [2]: 15% | IC50 [19]: > 50 µM

Nc1nc(CCc2nc(-c3ccc(COc4ccccc4-c4csc(N)n4)cc3)no2)cs1
IC50 [1]: 6 µM | inhibition [2]: inactive | IC50 [19]: 35 µM

Nc1nc(-c2ccc(OCc3cccc(C(=O)NCCCNC(=O)c4ccc(COc5ccccc5-c5csc(N)n5)cc4)c3)cc2)cs1
IC50 [1]: 12 µM | inhibition [2]: 16% | IC50 [19]: > 50 µM

Nc1nc(-c2ccc(C(=O)NCCNC(=O)c3ccc(COc4ccccc4-c4csc(N)n4)cc3)cc2)cs1
IC50 [1]: 5 µM | inhibition [2]: inactive | IC50 [19]: 30 µM

Nc1nc(CCNC(=O)c2ccc(COc3ccccc3-c3csc(N)n3)cc2)cs1
IC50 [1]: 36 µM | inhibition [2]: 16% | IC50 [19]: > 50 µM

Nc1nc(-c2ccc(OCc3cccc(C(=O)NCCNC(=O)c4ccc(COc5ccc(F)cc5-c5csc(N)n5)cc4)c3)cc2)cs1.O=C(O)C(F)(F)F.O=C(O)C(F)(F)F
IC50 [1]: 1.1 µM | inhibition [2]: 16% | CC50 at 168 h [3]: > 50 µM | selectivity ratio at 48 h [4]: > 45 | IC50 [5]: 0.8 µM | IC50 [6]: 2 µM | IC50 [7]: 1.1 µM | IC50 [8]: 0.6 µM | IC50 [9]: 4 µM | IC50 [10]: 0.9 µM | IC50 [11]: 3 µM | Ratio IC50 [12]: 0.7 | Ratio IC50 [13]: 1.8 | Ratio IC50 [14]: 1 | Ratio IC50 [15]: 0.5 | Ratio IC50 [16]: 3.6 | Ratio IC50 [17]: 0.8 | Ratio IC50 [18]: 2.7 | IC50 [19]: > 50 µM

Nc1nc(-c2ccc(OCc3cccc(C(=O)NCCNC(=O)c4ccc(COc5ccccc5-c5coc(N)n5)cc4)c3)cc2)co1
IC50 [1]: 6.2 µM | inhibition [2]: 21% | IC50 [19]: > 50 µM

Nc1nc(-c2ccccc2OCc2ccc(C(=O)NCCCNc3ccc([N+](=O)[O-])cn3)cc2)cs1
IC50 [1]: 12 µM | inhibition [2]: 21% | IC50 [19]: 28 µM

Cc1nnc(C(=O)NC(C)(C)c2nc(C(=O)NCc3ccc(F)cc3)c(O)c(=O)n2C)o1
Activity [22]: Active

Nc1nc(-c2ccc(C(=O)NCCCNC(=O)c3ccc(COc4ccccc4-c4csc(N)n4)cc3)cc2)cs1
IC50 [1]: 15 µM | inhibition [2]: 15% | IC50 [19]: 12 µM

Nc1nc(-c2ccc(OCc3cccc(C(=O)NCCCCNC(=O)c4ccc(COc5ccccc5-c5csc(N)n5)cc4)c3)cc2)cs1
IC50 [1]: 5 µM | inhibition [2]: 19% | CC50 at 168 h [3]: > 100 µM | selectivity ratio at 48 h [4]: > 20 | IC50 [19]: 16 µM
